Experiment [1] has as its system B16. Description: In vivo antineoplastic activity against B16 melanoma screen inoculated intraperitoneally expressed as minimum effective dose. It is filed as functional, Mus musculus.
Experiment [2] concerns B16. As to the kind of experiment: In vivo antineoplastic activity against B16 melanoma screen inoculated intraperitoneally. Value in parenthesis indicates the optimal dosage. It is filed as functional, Mus musculus.
Experiment [3] concerns B16. As to the kind of experiment: In vivo antineoplastic activity of mitomycin C sample run concurrently against B16 melanoma screen (optimal dosage). The format is functional, Mus musculus. The essentials:
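Murine B16 melanoma test, with tumor implanted sc and treatment given iv. Activity is %T/C = (median survival of treated / median survival of untreated control) × 100, reported at the optimal dose in mg/kg per dose. A mitomycin C sample was run alongside. MED is the minimum mg/kg per dose meeting the activity criterion for %T/C.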

Experiment [4] has as its system P388. Description: In vivo antineoplastic activity against P388 leukemia. The format is functional, Mus musculus. The method, boiled down:
(§1)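 Murine P388 lymphocytic leukemia screen, with tumor implanted ip and drug given ip. Response is %T/C = (median survival of treated / median survival of control) × 100, reported at the optimal dose per dose in mg/kg. Mitomycin C was run concurrently. MED is the lowest mg/kg per dose that reaches the criterion %T/C.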

In experiment [5] the test system is P388. Description: In vivo antineoplastic activity of mitomycin C sample run concurrently against P388 leukemia screen (optimal dosage). The format is functional, Mus musculus. The method, boiled down:
as §1

For experiment [6], the system named is P388. As to the kind of experiment: In vivo antineoplastic activity against P388 leukemia screen inoculated intraperitoneally expressed as minimum effective dose. It is filed as functional. Conditions: Mus musculus, P388, ip; read-out: MED. The essentials: as §1
The test system of experiment [7] is B16. Description: In vivo antineoplastic activity against B16 melanoma screen inoculated subcutaneously expressed as minimum effective dose.
The test system of experiment [8] is B16. As to the kind of experiment: In vivo antineoplastic activity against B16 melanoma screen inoculated subcutaneously. Value in parenthesis indicates the optimal dosage.

Each structure is given as a SMILES string. Bounds are passed on as bounds.

`CO[C@@]12[C@H](COC(N)=O)C3=C(C(=O)C(C)=C(N)C3=O)N1C[C@H]1[C@H]2N1C(=O)Oc1ccccc1` displayed an MED in the experiment on B16 [1] of 3.2. The T/C with B16 [2] worked out at 165%; in the experiment with B16 [3], 147%; in the experiment on P388 [4], 194%; in the experiment on P388 [5] it was 275%. Besides, the minimal effective dose in the experiment with P388 [6] was 1.6 mg/kg.

Regarding `COC(=O)N1[C@H]2CN3C4=C(C(=O)C(N)=C(C)C4=O)[C@@H](COC(N)=O)[C@@]3(OC)[C@@H]21`, the T/C in the experiment on B16 [3] is given as 147%; in the experiment with P388 [4], 194%; with P388 [5], 275%; in the experiment on B16 [8], 165%. The minimal effective dose with P388 [6] was 3.2 mg/kg. In the experiment with B16 [7], this compound showed an MED of 6.4.

Turning to `CNC(=S)N1[C@H]2CN3C4=C(C(=O)C(N)=C(C)C4=O)[C@@H](COC(N)=O)[C@@]3(OC)[C@@H]21`, the T/C turned out to be 95% with P388 [4] and 152% in the experiment on P388 [5].

Regarding `CO[C@@]12[C@H](COC(N)=O)C3=C(C(=O)C(C)=C(N)C3=O)N1C[C@H]1[C@H]2N1C(=O)Sc1ccccc1`, the T/C is recorded as 147% in the experiment on B16 [3], 200% with P388 [4], 275% in the experiment on P388 [5] and 156% in the experiment with B16 [8]. Also, the minimal effective dose in the experiment with P388 [6] turned out to be 1.6 mg/kg. Also, the MED with B16 [7] was determined as 1.6.

For `CO[C@@]12[C@H](COC(N)=O)C3=C(C(=O)C(C)=C(N)C3=O)N1C[C@H]1[C@H]2N1C(=S)Sc1ccccc1`, the results for the T/C in the experiment with P388 [4] and with P388 [5] were 167% and 172%, respectively. Also, the minimal effective dose in the experiment with P388 [6] is 12.8 mg/kg.

On to `CO[C@@]12[C@H](COC(N)=O)C3=C(C(=O)C(C)=C(N)C3=O)N1C[C@H]1[C@H]2N1C(=O)SC`, for which the T/C with P388 [4] stood at 132%; in the experiment on P388 [5], 142%. The minimal effective dose in the experiment on P388 [6] worked out at 12.8 mg/kg.

As for `CO[C@@]12[C@H](COC(N)=O)C3=C(C(=O)C(C)=C(N)C3=O)N1C[C@H]1[C@H]2N1C(=S)Oc1ccccc1`, the T/C is 162% in the experiment with P388 [4] and 152% in the experiment with P388 [5]. Also, the minimal effective dose in the experiment with P388 [6] is 51.2 mg/kg.

For the compound `CNC(=O)N1[C@H]2CN3C4=C(C(=O)C(N)=C(C)C4=O)[C@@H](COC(N)=O)[C@@]3(OC)[C@@H]21`, the T/C is given as 121% with P388 [4] and 142% in the experiment with P388 [5].

Regarding `CO[C@@]12[C@H](COC(N)=O)C3=C(C(=O)C(C)=C(N)C3=O)N1C[C@H]1[C@H]2N1C(=S)SC`, the T/C is given as 122% in the experiment on P388 [4] and above 333% in the experiment with P388 [5].

For the compound `CO[C@@]12[C@H](COC(N)=O)C3=C(C(=O)C(C)=C(N)C3=O)N1C[C@H]1[C@H]2N1/C(S)=N\c1ccccc1`, the T/C is given as 127% in the experiment on P388 [4] and 200% with P388 [5]. Besides, in the experiment with P388 [6], the minimal effective dose is 2.56 mg/kg.

`CO[C@@]12[C@H](COC(N)=O)C3=C(C(=O)C(C)=C(N)C3=O)N1C[C@H]1[C@H]2N1C(=O)Nc1ccccc1`: the T/C in the experiment on P388 [4] came out at 116%; in the experiment on P388 [5], 142%.
